In one assay the target is Glutamate NMDA receptor. The experiment in a line: Binding affinity towards NMDA receptor to displace [3H]-L-689,560 from rat cortical membranes.
Regarding `O=C(c1c(O)nc2cc(Cl)ccc2c1O)N(O)CCc1ccccc1`, the half-inhibitory concentration (IC50) was 9.3 µM.
Same read-out and setting: then `O=C(CCc1ccccc1)c1c(O)nc2cc(Cl)ccc2c1O`, with over 100 µM; and `CCOC(=O)c1c(O)c2ccc([N+](=O)[O-])cc2[nH]c1=O`, with 25.4 µM; and `CCOC(=O)c1c(O)nc2cc(C#N)ccc2c1O`, with 26 µM.
Still for that read-out and setting: for `O=C(OCc1cccc(O)c1)c1c(O)nc2cc(Cl)ccc2c1O` the value was 6.13 µM; for `O=C(OCCCc1cccc(O)c1)c1c(O)nc2cc(Cl)ccc2c1O`, 2.64 µM.
Turning to `O=C(NCCc1ccc(O)cc1)c1c(O)nc2cc(Cl)ccc2c1O`, the IC50 was over 100 µM.
On the same count and under the same terms, for `O=C(OCCc1cccs1)c1c(O)nc2cc(Cl)ccc2c1O` the value was 3 µM; for `CCOC(=O)C1Oc2ccc(Cl)cc2NC1=O` (stereo not drawn), over 100 µM; for `O=C(OCCc1cccc(O)c1)c1c(O)nc2cc(Cl)ccc2c1O`, 1.82 µM.
The same measure, in the same setting: then `O=C(OCCCCc1cccc(O)c1)c1c(O)nc2cc(Cl)ccc2c1O`, with 2.62 µM; and `COC(=O)c1c(O)c2ccc(Cl)cc2[nH]c1=O`, with 6.4 µM.
On the same count and under the same terms, then `O=C(OCCc1ccccn1)c1c(O)nc2cc(Cl)ccc2c1O`, with 27.5 µM; and `O=C1CS(=O)(=O)c2ccc(Cl)cc2N1`, with over 100 µM; and `O=C1CC(=O)c2ccc(Cl)cc2N1`, with over 100 µM.
For `O=C(NOCc1ccccc1)c1c(O)nc2cc(Cl)ccc2c1O`, the concentration for half-maximal inhibition (IC50) was over 100 µM.
The same measure, in the same setting: then `CONC(=O)c1c(O)nc2cc(Cl)ccc2c1O`, with 3.09 µM.
On the same count and under the same terms, for `CC(=O)c1c(O)nc2cc(Cl)ccc2c1O` the value was over 100 µM.
On the same count and under the same terms, for `CCOC(=O)c1c(O)nc2cc(C(F)(F)F)ccc2c1O` the value was 12.3 µM.
Regarding `O=C(c1ccsc1)c1c(O)nc2cc(Cl)ccc2c1O`, the IC50 turned out to be 1.97 µM.
On the same count and under the same terms, for `O=C(c1ccco1)c1c(O)nc2cc(Cl)ccc2c1O` the value was 2.39 µM; for `O=C(OCCc1ccccc1O)c1c(O)nc2cc(Cl)ccc2c1O`, 7.12 µM.
On to `CCOC(=O)c1c(O)nc2cccc(C)c2c1O`, for which the 50% inhibitory concentration (IC50) is over 1000 µM.
Regarding `COC(=O)C1C(=O)Nc2cc(Cl)ccc21` (stereo not drawn), the IC50 is over 100 µM.
The same measure, in the same setting: for `COC(=O)C1C(=O)Nc2cc(Cl)ccc2S1(=O)=O` (stereo not drawn) the value was 13.6 µM; for `CCOC(=O)c1c(O)nc2ccc(Cl)cc2c1O`, over 100 µM.
Still for that read-out and setting: then `O=C(OCC#Cc1cccc(O)c1)c1c(O)c2ccc(Cl)cc2[nH]c1=O`, with 0.17 µM.
The same measure, in the same setting: for `O=C1Nc2cc(Cl)ccc2C(=O)C1C(=O)c1ccccc1` (stereo not drawn) the value was 3.16 µM; for `O=C(OCCc1ccc(O)cc1)c1c(O)nc2cc(Cl)ccc2c1O`, 2.93 µM; for `CN(Cc1ccccc1)C(=O)c1c(O)nc2cc(Cl)ccc2c1O`, over 100 µM.
Turning to `CCOC(=O)C1C(=O)Nc2cc(Cl)ccc2C1=O` (stereo not drawn), the IC50 is 16.7 µM.
The same measure, in the same setting: then `NC(=O)c1c(O)nc2cc(Cl)ccc2c1O`, with over 100 µM; and `O=C(OCCc1c[nH]c2ccccc12)c1c(O)nc2cc(Cl)ccc2c1O`, with 0.43 µM; and `CCCOC(=O)c1c(O)nc2cc(Cl)ccc2c1O`, with over 100 µM.
The compound `C=CCOC(=O)c1c(O)c2ccc(Cl)cc2[nH]c1=O` had a concentration for half-maximal inhibition (IC50) of 6.42 µM.
The same measure, in the same setting: then `CCOC(=O)c1c(O)nc2ccccc2c1O`, with over 100 µM; and `CCOC(=O)c1c(O)nc2c(C)cccc2c1O`, with over 100 µM.
Still for that read-out and setting: then `CON(C)C(=O)c1c(O)nc2cc(Cl)ccc2c1O`, with 47.1 µM; and `CCOC(=O)c1c(O)nc2cc([N+](=O)[O-])c([N+](=O)[O-])cc2c1O`, with 10.5 µM.
On the same count and under the same terms, for `COc1cccc(C#CCOC(=O)c2c(O)nc3cc(Cl)ccc3c2O)c1` the value was 0.27 µM.
Compound `O=C(NO)c1c(O)nc2cc(Cl)ccc2c1O` came in with an IC50 of 6.32 µM.
`C#CCOC(=O)c1c(O)nc2cc(Cl)ccc2c1O`: the concentration for half-maximal inhibition (IC50) was 9 µM.
Still for that read-out and setting: then `O=C(c1c(O)nc2cc(Cl)ccc2c1O)C1CCCCC1`, with over 100 µM; and `O=C(Cc1cccs1)c1c(O)nc2cc(Cl)ccc2c1O`, with 1.07 µM; and `O=C(c1cccnc1)c1c(O)nc2cc(Cl)ccc2c1O`, with 6.85 µM.
Take `O=C(SCCc1ccccc1)c1c(O)nc2cc(Cl)ccc2c1O`: the IC50 is over 10 µM.
In turn, `O=C(Cc1ccccc1)c1c(O)c2ccc(Cl)cc2[nH]c1=O` displayed a 50% inhibitory concentration (IC50) of 0.93 µM.

The subject of another assay is Mus musculus. The assay can be described thus: Effective dose of compound required to protect audiogenic seizure in DBA/2 mice administered ip. Format: functional. In outline:
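DBA/2 mice received compound intraperitoneally 30 min before audiogenic seizure induction. Protection was reported as an ED50 or as number protected/number tested at a single dose.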
Compound `O=C(c1c(O)nc2cc(Cl)ccc2c1O)C1CC1` yielded an ED50 of 4.1 mg/kg.
On to `O=C(Cc1ccccc1)c1c(O)c2ccc(Cl)cc2[nH]c1=O`, for which the ED50 amounted to 31.6 mg/kg.

Another assay is filed under the species Rattus norvegicus. The experiment in a line: Antagonistic activity against NMDA-induced response in rat cortical slice. The assay is classed as functional. In outline: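 Rat cortical slices were challenged with NMDA, with and without antagonist. Apparent Kb was calculated from the rightward shift of the NMDA concentration-response curve. Values are means of at least three experiments, with maximum variance (geometric mean) of 15%.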
As to `O=C(c1c(O)nc2cc(Cl)ccc2c1O)C1CC1`, the antagonist dissociation constant (Kb) amounted to 3.39 µM.
For the compound `COC(=O)C1C(=O)Nc2cc(Cl)ccc21` (stereo not drawn), the Kb is 441 µM.
Same read-out and setting: then `CCOC(=O)C1C(=O)Nc2cc(Cl)ccc2C1=O` (stereo not drawn), with 65.4 µM; and `O=C(Cc1ccccc1)c1c(O)c2ccc(Cl)cc2[nH]c1=O`, with 3.92 µM.

In general, IC50 refers to the concentration that gives 50% inhibition. The low end stands for inhibition by little substance, the high end for a need for much substance. The ED50 is the dose that gives a 50% effect, or the effect in half of the subjects. A lower ED50 goes with an effect at a small dose. Broadly, the Kb is the affinity of an antagonist, worked out from how it opposes an agonist. Read a high Kb as lower antagonist affinity.

These data come from ChEMBL document CHEMBL1126880, “3-Acyl-4-hydroxyquinolin-2(1H)-ones. Systemically active anticonvulsants acting by antagonism at the glycine site of the N-methyl-D-aspartate receptor complex” (J Med Chem, 1993).
